Measured values reported in ChEMBL document CHEMBL1817602, “Synthesis of benzo[3,4]azepino[1,2-b]isoquinolin-9-ones from 3-arylisoquinolines via ring closing metathesis and evaluation of topoisomerase I inhibitory activity, cytotoxicity and docking study” (Bioorg Med Chem, 2011).
Activity calls are given as the source filed them. The calls are words filed in the database; no cut-off is given here.

Columns and labels:
[1] = test system: HCT-15; assay: Cytotoxicity against human HCT15 cells after 48 hrs by MTT assay; assay type: functional, cell-based; conditions: HCT-15, 48 h
Procedure, shortened: (§1)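 Cells seeded at 10^5 cells/mL in 100 µL RPMI-1640 with 10% FBS; compounds added at various concentrations after 24 h and incubated 48 h. MTT (5 mg/mL stock in PBS, 50 µL per well) was added for a further incubation. Medium was discarded, formazan dissolved in DMSO, and absorbance read at 540 nm.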

[2] = test system: SK-OV-3; assay: Cytotoxicity against human SKOV3 cells after 48 hrs by MTT assay; assay type: functional, cell-based; conditions: SK-OV-3, 48 h; procedure, shortened: as §1
[3] = species: Bos taurus; assay: Inhibition of calf thymus topoisomerase 1-mediated relaxation of supercoiled pBR322 DNA at 20 to 100 uM after 30 mins using ethidium bromide staining by UV-light transillumination analysis
Procedure, shortened: (§2)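 Plasmid pBR322 (200 ng) with 0.3 U calf thymus topo I, compound at final 20 or 100 μM, 37 °C for 30 min in relaxation buffer (35 mM Tris–HCl pH 8.0, 72 mM KCl, MgCl2, DTT, spermidine, 0.01% BSA). Stopped with SDS loading mix, run on 1% agarose in TBE for 10 h, stained with ethidium bromide (0.5 μg/mL), and UV-visualized and quantitated. Scored semiquantitatively against camptothecin.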

[4] = test system: A549; assay: Cytotoxicity against human A549 cells after 48 hrs by MTT assay; assay type: functional, cell-based; conditions: A549, 48 h; procedure, shortened: as §1
[5] = test system: SK-MEL-2; assay: Cytotoxicity against human SK-MEL-2 cells after 48 hrs by MTT assay; assay type: functional, cell-based; conditions: SK-MEL-2, 48 h; procedure, shortened: as §1
[6] = species: Bos taurus; assay: Inhibition of calf thymus topoisomerase 1-mediated relaxation of supercoiled pBR322 DNA at 20 to 100 uM after 30 mins using ethidium bromide staining by UV-light transillumination analysis relative to camptothecin; procedure, shortened: as §2

Compound | IC50 [1] [µM] | IC50 [2] [µM] | inhibition [3] | IC50 [4] [µM] | IC50 [5] [µM] | inhibition [6]
C=CCn1c(-c2cc3c(cc2C=C)OCO3)cc2ccc(OC)c(OC)c2c1=O | > 100 | > 100 | inactive | > 100 | > 100 | –
C=CCn1c(-c2cc3c(cc2COCOC)OCO3)cc2ccc(OC)c(OC)c2c1=O | 28.2 | > 100 | inactive | 29.9 | 27.4 | –
C=CCn1c(-c2ccc(OC)cc2C=C)cc2ccccc2c1=O | 22.8 | 43.8 | Active | 17.2 | 11.6 | –
C=CCn1c(-c2ccc(OC)cc2C=O)cc2ccccc2c1=O | 56.5 | 65.5 | Active | 88.1 | 88.9 | –
C=CCn1c(-c2cc(OC)c(OC)cc2COCOC)cc2ccccc2c1=O | 78.7 | 37.7 | Active | 88.1 | 75 | –
COc1cc2c(cc1OC)-c1cc3ccccc3c(=O)n1CC=C2 | 21.3 | 11 | Active | 14.8 | 6.23 | –
COCOCc1cc2c(cc1-c1cc3ccccc3c(=O)[nH]1)OCO2 | 13.1 | 22.9 | – | 7.93 | 64.5 | Active
CC[C@@]1(O)C(=O)OCc2c1cc1n(c2=O)Cc2cc3ccccc3nc2-1 [CAMPTOTHECIN] | 0.166 | 2.54 | Active | 0.091 | 7.86 | –
C=CCn1c(-c2cc3c(cc2C=C)OCO3)cc2ccccc2c1=O | 11.2 | 13.6 | Active | 19.3 | 9.36 | –
O=c1c2ccccc2cc2n1CC=Cc1cc3c(cc1-2)OCO3 | 20.1 | 29.1 | Active | 17.1 | 28.6 | –
C=CCn1c(-c2cc3c(cc2COCOC)OCO3)cc2ccccc2c1=O | 36.1 | 29.5 | Active | 19.8 | 15.4 | –
C=CCn1c(-c2cc3c(cc2C=O)OCO3)cc2ccc(OC)c(OC)c2c1=O | 63.9 | 61.7 | Active | 85.1 | 71.2 | –
COCOCc1cc(OC)c(OC)cc1-c1cc2ccccc2c(=O)[nH]1 | 73.7 | 87.7 | Active | 85.1 | 55.2 | –
C=CCn1c(-c2cc(OC)c(OC)cc2C=O)cc2ccccc2c1=O | 77.5 | 85.5 | Active | 76.3 | 67.6 | –
C=CCn1c(-c2cc3c(cc2C=O)OCO3)cc2ccccc2c1=O | 54.1 | 56.9 | Active | 87.5 | > 100 | –
C=CCn1c(-c2cc(OC)c(OC)cc2C=C)cc2ccccc2c1=O | 75.2 | 35.5 | Active | 43.2 | 47.7 | –
C=CCn1c(-c2ccc(OC)cc2COCOC)cc2ccccc2c1=O | 27.8 | > 100 | Active | > 100 | 42.6 | –
COCOCc1cc(OC)ccc1-c1cc2ccccc2c(=O)[nH]1 | 27.5 | 75.5 | Active | 45.3 | 97.6 | –
COc1ccc2c(c1)C=CCn1c-2cc2ccccc2c1=O | 12.6 | 24.3 | Active | 6.48 | 7.74 | –
COc1ccc2cc3n(c(=O)c2c1OC)CC=Cc1cc2c(cc1-3)OCO2 | 6.34 | 2.8 | Active | 7.45 | 2.54 | –
